Laboratory results taken from ChEMBL document CHEMBL4715843, “NO-releasing STAT3 inhibitors suppress BRAF-mutant melanoma growth” (Eur J Med Chem, 2020).
Calls of active or inactive are those of the source. The calls are words filed in the database; no cut-off is given here.

What was measured:
[1] = Drug metabolism in pH 7.4 phosphate buffer assessed as nitric oxide release at 100 uM measured after 48 hrs by Griess reagent based colorimetric method
Summary of the method: (§1)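 Compound at 100 µM was held at room temperature in pH 7.4 phosphate buffer with 5 mM DTT and 2% DMSO for 2 or 48 h. Griess reagent was added, and after 30 min absorbance was read at 548 nm. NO release (mol NO/mol compound) was derived from a sodium nitrite calibration curve.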

A-375 [2] = experiment: Cytotoxicity against human A-375 cells assessed as inhibition of cell proliferation measured after 48 hrs by MTS assay; format: functional, cell-based; settings: A-375, 48 h
Summary of the method: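 Cells were exposed to a dose range of inhibitor for 48 h, and viability was read by MTS assay in triplicate. GI50 was taken as the concentration giving 50% growth inhibition, averaged from three independent experiments. A375 was cultured in RPMI-1640 with Glutamax. A549 and NCI-H157 were kept in RPMI-1640, and MIA PaCa-2 and U87-MG in DMEM.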

[3] = target: T1, Signal transducer and activator of transcription 3 (Homo sapiens, UniProt P40763); experiment: Inhibition of STAT3 phosphorylation at S727 residue in human SB-590885-sensitive 451Lu cells measured after 12 hrs by Western blot analysis; settings: dose 10-25 µM
Summary of the method: (§2)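 451 Lu and MEL 1617 pairs, sensitive and resistant; resistant lines maintained in RPMI with 1 µM PLX4720. Treated with 10 and 25 µM for 12 h versus DMSO. Lysates (60 µg protein, 10% SDS-PAGE) immunoblotted for Ser727- and Tyr705-phospho-STAT3, total STAT3, total PAX3, with actin.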

MCF-10A = experiment: Cytotoxicity against human MCF-10A cells assessed as inhibition of cell proliferation by MTS assay; format: cell-based; settings: Homo sapiens, MCF-10A; read-out: IC50
[4] = target: T1, Signal transducer and activator of transcription 3; experiment: Inhibition of STAT3 in human SB-590885-resistant 451Lu cells assessed as reduction in PAX3 expression measured after 12 hrs by Western blot analysis; settings: dose 10-25 µM; summary of the method: as §2
[5] = target: Signal transducer and activator of transcription 6 (Homo sapiens) (UniProt P42226); experiment: Inhibition of STAT6 phosphorylation at Y641 residues in human A-375 cells at 50 uM after 20 hrs by Western blotting analysis; format: cell-based
Summary of the method: (§3)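 A375 cells exposed to a dose range of inhibitor for 20 h (overnight), up to 50 µM; lysates immunoblotted for phospho-STAT1 Y701, phospho-STAT5 Y694 and phospho-STAT6 Y641, with actin and/or vinculin as loading controls.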

[6] = target: Tyrosine-protein kinase JAK2 (Homo sapiens) (UniProt O60674); experiment: Inhibition of JAK2 phosphorylation in human A-375 cells at 5 to 50 uM after 12 hrs by Western blotting analysis; format: cell-based; settings: dose 5-50 µM
Summary of the method: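 A375 cells were treated with 0, 5, 10 or 25 µM overnight (methods state 12 h) in RPMI-1640 with Glutamax. Lysates (60 µg protein) were run on 10% SDS-PAGE and immunoblotted for phospho-JAK2 or phospho-ERK1/2, with actin and/or vinculin as loading controls; performed twice.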

[7] = Antiproliferative activity against human SB-590885-resistant MEL1617 cells assessed as reduction in cell viability measured after 48 hrs by MTS assay; format: functional, cell-based; settings: Homo sapiens, MEL1617, 48 h; read-out: IC50
Summary of the method: (§4)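 Melanoma lines were grown in RPMI-1640 with Glutamax at 37 °C and 5% CO2. The resistant 451 Lu-R and MEL 1617-R sublines were maintained with 1 µM PLX4720. Cells were incubated with vehicle or inhibitor over a dose range, and viability was read by MTS assay in triplicate.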

A-375 [8] = experiment: Cell cycle arrest in human A-375 cells assessed as accumulation at S-phase at 10 uM measured after 24 hrs by […] (reference value: 33.6 to 33.7%); format: functional
[9] = target: Mitogen-activated protein kinase; ERK1/ERK2 (Homo sapiens) (UniProt P27361+P28482); experiment: Inhibition of ERK1/2 phosphorylation in human A-375 cells at 5 to 50 uM after 12 hrs by Western blotting analysis; format: cell-based; settings: dose 5-50 µM
[10] = target: T1, Signal transducer and activator of transcription 3; experiment: Inhibition of STAT3 phosphorylation at Y705 residue in human SB-590885-resistant MEL1617 cells at 10 to 25 uM measured after 12 hrs by Western blot analysis; format: cell-based; settings: dose 10-25 µM; summary of the method: as §2
[11] = Drug metabolism in pH 7.4 phosphate buffer assessed as nitric oxide release at 100 uM measured after 2 hrs by Griess reagent based colorimetric method; summary of the method: as §1
[12] = Antiproliferative activity against human SB-590885-sensitive MEL1617 cells assessed as reduction in cell viability measured after 48 hrs by MTS assay; format: functional, cell-based; settings: MEL1617, 48 h; summary of the method: as §4
[13] = target: Signal transducer and activator of transcription 1-alpha/beta (Homo sapiens) (UniProt P42224); experiment: Inhibition of STAT1 phosphorylation at Y701 residues in human A-375 cells at 50 uM after 20 hrs by Western blotting analysis; format: cell-based; summary of the method: as §3
MOLT-4 = experiment: Anticancer activity against human MOLT-4 cells assessed as cell growth inhibition at 10 uM measured after 48 hrs by SRB assay relative to control; format: functional; settings: read-out: GI
Summary of the method: (§5)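 NCI 60-cell-line screen. Cells in RPMI with 5% FBS were plated at 5,000–40,000 cells/well by doubling time and preincubated 24 h at 37 °C. Compound was added at a single 10 µM for 48 h, then cells were fixed with cold TCA (10% final) and stained with 0.4% SRB. Absorbance at 515 nm gave percent growth versus untreated control and time-zero cells.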

[14] = target: T1, Signal transducer and activator of transcription 3; experiment: Inhibition of STAT3 in human SB-590885-sensitive MEL1617 cells assessed as reduction in STAT3 transcriptional activity measured after 12 hrs by Dual-luciferase reporter gene assay; format: cell-based
Summary of the method: (§6)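 Cells co-transfected with inducible STAT3-responsive firefly luciferase and constitutive Renilla luciferase constructs (40:1) using Lipofectamine 3000. After 48 h, dose series in DMSO vehicle applied for 12 h, followed by dual-luciferase readout. Firefly signal normalized to Renilla and compared with untreated cells. Run in triplicate; IC50 taken from dose–response curves.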

[15] = target: T1, Signal transducer and activator of transcription 3; experiment: Inhibition of STAT3 in human SB-590885-resistant MEL1617 cells assessed as reduction in STAT3 transcriptional activity measured after 12 hrs by Dual-luciferase reporter gene assay; format: cell-based; summary of the method: as §6
LOX IMVI = experiment: Anticancer activity against human LOX IMVI cells assessed as cell growth inhibition at 10 uM measured after 48 hrs by SRB assay relative to control; format: functional; settings: read-out: GI; summary of the method: as §5
[16] = target: T1, Signal transducer and activator of transcription 3; experiment: Inhibition of STAT3 in human SB-590885-resistant MEL1617 cells assessed as reduction in PAX3 expression at 10 to 25 uM measured after 12 hrs by Western blot analysis; format: cell-based; settings: dose 10-25 µM; summary of the method: as §2
[17] = target: T1, Signal transducer and activator of transcription 3; experiment: Inhibition of STAT3 in human SB-590885-sensitive 451Lu cells assessed as reduction in STAT3 transcriptional activity measured after 12 hrs by Dual-luciferase reporter gene assay; summary of the method: as §6
[18] = target: T1, Signal transducer and activator of transcription 3; experiment: Inhibition of STAT3 phosphorylation at S727 residue in human SB-590885-resistant 451Lu cells measured after 12 hrs by Western blot analysis; settings: dose 10-25 µM; summary of the method: as §2
[19] = target: T1, Signal transducer and activator of transcription 3; experiment: Inhibition of STAT3 phosphorylation at Y705 residue in human SB-590885-resistant 451Lu cells measured after 12 hrs by Western blot analysis; settings: dose 10-25 µM; summary of the method: as §2

T1 sequence (P40763 whole entry): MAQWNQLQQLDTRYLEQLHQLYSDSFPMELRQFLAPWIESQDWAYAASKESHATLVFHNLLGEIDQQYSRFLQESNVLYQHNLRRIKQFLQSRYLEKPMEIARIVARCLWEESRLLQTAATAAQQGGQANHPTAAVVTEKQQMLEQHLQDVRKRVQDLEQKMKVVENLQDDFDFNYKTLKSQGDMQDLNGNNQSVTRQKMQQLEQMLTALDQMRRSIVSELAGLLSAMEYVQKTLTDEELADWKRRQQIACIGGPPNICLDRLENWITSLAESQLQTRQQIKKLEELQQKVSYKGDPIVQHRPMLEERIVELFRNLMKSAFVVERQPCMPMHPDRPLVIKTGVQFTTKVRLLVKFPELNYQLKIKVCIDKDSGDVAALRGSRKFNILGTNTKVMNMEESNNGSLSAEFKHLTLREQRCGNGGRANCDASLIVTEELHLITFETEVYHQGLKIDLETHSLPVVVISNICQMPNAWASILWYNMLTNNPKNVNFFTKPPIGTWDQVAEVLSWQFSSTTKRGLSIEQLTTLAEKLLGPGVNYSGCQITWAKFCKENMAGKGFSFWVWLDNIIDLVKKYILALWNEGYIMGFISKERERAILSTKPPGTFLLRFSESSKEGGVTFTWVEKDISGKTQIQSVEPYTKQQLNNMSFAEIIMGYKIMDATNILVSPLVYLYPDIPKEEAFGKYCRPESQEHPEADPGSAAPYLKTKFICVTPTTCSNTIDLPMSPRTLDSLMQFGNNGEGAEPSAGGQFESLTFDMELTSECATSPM
Sequence of Signal transducer and activator of transcription 1-alpha/beta (Homo sapiens) (P42224 whole entry): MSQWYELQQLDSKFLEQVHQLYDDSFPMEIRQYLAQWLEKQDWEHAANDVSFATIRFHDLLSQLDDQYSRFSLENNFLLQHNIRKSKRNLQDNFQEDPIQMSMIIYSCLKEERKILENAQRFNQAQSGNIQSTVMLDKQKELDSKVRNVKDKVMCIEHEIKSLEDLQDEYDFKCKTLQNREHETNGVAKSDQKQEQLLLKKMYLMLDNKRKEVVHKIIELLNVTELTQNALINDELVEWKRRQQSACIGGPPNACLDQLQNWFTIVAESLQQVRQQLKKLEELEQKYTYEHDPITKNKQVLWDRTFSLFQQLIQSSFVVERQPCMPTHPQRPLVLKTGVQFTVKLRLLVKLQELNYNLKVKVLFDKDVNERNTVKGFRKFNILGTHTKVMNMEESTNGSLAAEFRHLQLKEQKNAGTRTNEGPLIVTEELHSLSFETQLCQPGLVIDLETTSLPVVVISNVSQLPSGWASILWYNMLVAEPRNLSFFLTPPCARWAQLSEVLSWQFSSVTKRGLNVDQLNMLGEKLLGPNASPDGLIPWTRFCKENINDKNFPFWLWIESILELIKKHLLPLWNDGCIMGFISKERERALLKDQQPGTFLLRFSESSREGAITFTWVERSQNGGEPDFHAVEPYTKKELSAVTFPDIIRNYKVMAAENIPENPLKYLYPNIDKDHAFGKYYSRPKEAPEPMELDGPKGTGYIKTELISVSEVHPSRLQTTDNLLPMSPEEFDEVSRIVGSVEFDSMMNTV
Sequence of Tyrosine-protein kinase JAK2 (Homo sapiens) (O60674 whole entry): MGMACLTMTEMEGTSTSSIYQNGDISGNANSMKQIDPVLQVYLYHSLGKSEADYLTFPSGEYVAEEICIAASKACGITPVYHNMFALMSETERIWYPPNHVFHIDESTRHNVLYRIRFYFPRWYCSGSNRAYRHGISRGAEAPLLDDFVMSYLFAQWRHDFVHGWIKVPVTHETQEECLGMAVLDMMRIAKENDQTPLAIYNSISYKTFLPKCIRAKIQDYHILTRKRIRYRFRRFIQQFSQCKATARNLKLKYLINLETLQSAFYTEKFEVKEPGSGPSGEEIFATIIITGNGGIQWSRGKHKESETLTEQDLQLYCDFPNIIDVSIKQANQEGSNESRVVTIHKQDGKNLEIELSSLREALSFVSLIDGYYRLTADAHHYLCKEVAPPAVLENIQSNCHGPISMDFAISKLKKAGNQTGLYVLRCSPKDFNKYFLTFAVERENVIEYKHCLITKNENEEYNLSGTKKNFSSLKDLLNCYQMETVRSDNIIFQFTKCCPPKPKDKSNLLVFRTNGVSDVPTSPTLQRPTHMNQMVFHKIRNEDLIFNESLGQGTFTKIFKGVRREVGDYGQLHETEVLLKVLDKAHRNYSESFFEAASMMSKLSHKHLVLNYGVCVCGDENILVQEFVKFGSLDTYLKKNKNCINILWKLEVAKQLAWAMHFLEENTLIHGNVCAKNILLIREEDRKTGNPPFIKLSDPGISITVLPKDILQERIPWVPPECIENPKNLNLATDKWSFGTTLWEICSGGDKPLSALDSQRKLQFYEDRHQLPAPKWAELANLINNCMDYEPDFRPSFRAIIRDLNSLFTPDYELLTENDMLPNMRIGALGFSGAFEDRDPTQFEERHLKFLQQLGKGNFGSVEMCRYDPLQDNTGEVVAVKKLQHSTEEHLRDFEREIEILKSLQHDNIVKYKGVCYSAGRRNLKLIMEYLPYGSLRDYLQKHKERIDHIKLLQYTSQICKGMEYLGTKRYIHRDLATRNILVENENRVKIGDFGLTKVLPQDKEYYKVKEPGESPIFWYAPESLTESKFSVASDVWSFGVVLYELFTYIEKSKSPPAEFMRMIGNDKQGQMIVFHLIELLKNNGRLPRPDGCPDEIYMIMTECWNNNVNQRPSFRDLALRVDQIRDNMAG
Sequence of Signal transducer and activator of transcription 6 (Homo sapiens) (P42226 whole entry): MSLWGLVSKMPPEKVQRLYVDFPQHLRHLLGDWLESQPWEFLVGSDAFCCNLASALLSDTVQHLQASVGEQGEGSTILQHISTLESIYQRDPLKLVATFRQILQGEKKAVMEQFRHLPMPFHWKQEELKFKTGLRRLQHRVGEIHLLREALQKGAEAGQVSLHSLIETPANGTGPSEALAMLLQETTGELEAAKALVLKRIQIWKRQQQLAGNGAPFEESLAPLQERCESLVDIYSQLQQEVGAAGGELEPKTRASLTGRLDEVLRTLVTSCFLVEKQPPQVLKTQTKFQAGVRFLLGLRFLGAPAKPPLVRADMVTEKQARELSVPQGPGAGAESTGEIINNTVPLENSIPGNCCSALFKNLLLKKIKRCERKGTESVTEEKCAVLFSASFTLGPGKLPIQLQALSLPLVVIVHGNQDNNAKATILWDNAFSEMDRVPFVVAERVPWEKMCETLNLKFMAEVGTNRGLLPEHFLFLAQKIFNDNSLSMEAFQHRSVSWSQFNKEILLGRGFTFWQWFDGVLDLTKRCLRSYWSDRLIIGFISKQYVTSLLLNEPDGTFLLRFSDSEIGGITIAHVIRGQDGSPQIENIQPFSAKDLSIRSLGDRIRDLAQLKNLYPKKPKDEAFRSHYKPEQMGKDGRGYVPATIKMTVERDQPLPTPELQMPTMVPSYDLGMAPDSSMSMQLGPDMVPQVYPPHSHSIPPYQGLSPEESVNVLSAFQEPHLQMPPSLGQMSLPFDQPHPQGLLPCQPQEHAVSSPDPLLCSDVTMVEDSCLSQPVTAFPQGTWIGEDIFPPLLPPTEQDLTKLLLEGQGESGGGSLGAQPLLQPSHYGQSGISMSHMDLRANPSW
Sequence of Mitogen-activated protein kinase; ERK1/ERK2 (Homo sapiens) (P27361 whole entry, looked up): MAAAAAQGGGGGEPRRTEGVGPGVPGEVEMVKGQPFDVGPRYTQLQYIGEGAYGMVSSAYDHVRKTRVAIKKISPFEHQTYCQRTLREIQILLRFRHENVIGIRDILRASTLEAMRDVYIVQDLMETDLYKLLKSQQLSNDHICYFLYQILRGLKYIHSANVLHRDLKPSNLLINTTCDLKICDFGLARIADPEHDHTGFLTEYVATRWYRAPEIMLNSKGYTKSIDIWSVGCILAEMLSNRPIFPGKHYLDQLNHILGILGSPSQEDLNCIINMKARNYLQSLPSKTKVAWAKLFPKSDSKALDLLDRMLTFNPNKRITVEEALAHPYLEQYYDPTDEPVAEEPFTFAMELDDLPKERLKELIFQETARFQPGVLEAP
Sequence of Mitogen-activated protein kinase; ERK1/ERK2 (Homo sapiens) (P28482 whole entry, looked up): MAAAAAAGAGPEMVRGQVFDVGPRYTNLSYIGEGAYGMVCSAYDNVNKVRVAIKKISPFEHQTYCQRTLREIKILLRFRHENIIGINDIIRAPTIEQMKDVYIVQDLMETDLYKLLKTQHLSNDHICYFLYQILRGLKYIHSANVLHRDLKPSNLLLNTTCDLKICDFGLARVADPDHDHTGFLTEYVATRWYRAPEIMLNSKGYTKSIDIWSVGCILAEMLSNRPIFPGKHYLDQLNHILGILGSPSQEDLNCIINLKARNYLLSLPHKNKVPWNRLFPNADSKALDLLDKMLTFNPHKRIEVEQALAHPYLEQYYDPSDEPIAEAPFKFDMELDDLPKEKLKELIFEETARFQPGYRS

| inhibition [3] | inhibition [4] | inhibition [5] | inhibition [6] | inhibition [9] | inhibition [10] | inhibition [13] | IC50 [14] [µM] | IC50 [15] [µM] | inhibition [16] | IC50 [17] [µM] | SMILES | Drug metabolism [1] [%] | IC50 (A-375 [2]) [µM] | IC50 (MCF-10A) [µM] | IC50 [7] [µM] | Activity (A-375 [8]) [%] | Drug metabolism [11] [%] | IC50 [12] [µM] | inhibition of growth at 10 µM (MOLT-4) [%] | inhibition of growth at 10 µM (LOX IMVI) [%] | also measured |
| --- | --- | --- | --- | --- | --- | --- | --- | --- | --- | --- | --- | --- | --- | --- | --- | --- | --- | --- | --- | --- | --- |
| Dose-dependent effect | Dose-dependent effect | inactive | inactive | inactive | Active | inactive | 21.4 | 15.6 | Active | 7.9 | C=CCn1c(SCC(=O)Nc2ccc(/C(C)=N\O)cc2)nnc1-c1cc(-c2ccc(Cl)cc2)nc2ccccc12 | 30 | 1.9 | 92.9 | 54.1 | 24.9 | 15 | 46.1 | 100 | 100 | inhibition [18]: Dose-dependent effect; inhibition [19]: Dose-dependent effect |
| Dose-dependent effect | Dose-dependent effect | inactive | inactive | inactive | Active | inactive | 10.3 | 9.9 | Active | 6.3 | C=CCn1c(SCC(=O)Nc2ccc(/C(C)=N\O)cc2)nnc1-c1cc(-c2ccccc2)nc2ccccc12 | 30 | 7.7 | 100 | 10.8 | 18.8 | 15 | 8.4 | 76 | 76 | inhibition [18]: Dose-dependent effect; inhibition [19]: Dose-dependent effect |
